ChEMBL document CHEMBL4680093 (J Med Chem, 2016)
Calls of active or inactive are those of the source. The calls are words filed in the database; no cut-off is given here.

Key:
[1] = In-vivo inhibition of 11beta-HSD1 activity in C57BL/6 mouse epididymal fat assessed as reduction in cortisone to-cortisol conversion at 10 mg/kg, po measured after 2 hrs by ELISA; format: functional; details: C57BL/6, Epididymal fat pad
Method in brief: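 Male C57BL/6 mice dosed orally once at 3, 10 or 30 mg/kg in sterile water containing 0.5% methylcellulose and 1% Tween80, then sacrificed at 2 or 6 h. Liver and epididymal fat pads incubated ex vivo in culture medium containing cortisone. Cortisol formed was measured by ELISA and reported as % inhibition versus vehicle.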

[2] = In-vivo inhibition of 11beta-HSD1 activity in C57BL/6 mouse liver assessed as reduction in cortisone to-cortisol conversion at 10 mg/kg, po measured after 2 hrs by ELISA; format: functional; details: C57BL/6, Liver
[3] = Metabolic stability in mouse liver microsomes assessed as compound remaining after 30 mins; format: ADME, Microsome; details: read-out: Stabilty
[4] = test system: Mus musculus; assay: Improvement in lipid profile in C57BL/6-Lep^ob (ob/ob) mouse assessed as LDL cholesterol level at 300 mg/kg, po dosed once daily for 25 days (reference value: 30.3 +/- 0.8 mg/dl); format: functional; details: time 25 day
[5] = Reduction in HbA1c level in C57BL/6-Lep^ob (ob/ob) mouse at 300 mg/kg, po dosed once daily for 25 days relative to control; format: functional; parameters: scale not given: the % may be the effect or the level left; details: time 25 day
Method in brief: (§1)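 Eight-week-old male ob/ob mice were dosed orally once daily for 25 days with vehicle (sterile water, 0.5% methylcellulose, 1% Tween80), test compound 20 mg/kg, metformin 300 mg/kg, or the combination. Baseline postprandial glucose and HbA1c were checked from tail-vein blood. Changes in HbA1c and non-fasting blood glucose were expressed relative to the vehicle group.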

[6] = test system: Mus musculus; assay: Reduction in nonfasting blood glucose level in C57BL/6-Lep^ob (ob/ob) mouse at 300 mg/kg, po dosed once daily for 25 days relative to control; format: functional, organism-based; details: time 25.0 day; method in brief: as §1
[7] = test system: Mus musculus; assay: Improvement in lipid profile in C57BL/6-Lep^ob (ob/ob) mouse assessed as triglyceride level at 300 mg/kg, po dosed once daily for 25 days (reference value: 90.9 +/- 5.5 mg/dl); format: functional; details: time 25 day
[8] = test system: Mus musculus; assay: Improvement in lipid profile in C57BL/6-Lep^ob (ob/ob) mouse assessed as total cholesterol level at 300 mg/kg, po dosed once daily for 25 days (reference value: 286.6 +/- 6.3 mg/dl); format: functional; details: time 25 day
[9] = molecular target: Cytochrome P450 3A4 (Homo sapiens, UniProt P08684); assay: Inhibition of CYP3A4 in pooled human liver microsomes using midazolam as substrate in presence of NADPH incubated for 10 mins by LC-MS/MS analysis
[10] = molecular target: T1, Cytochrome P450 1A2 (Homo sapiens, UniProt P05177); assay: Inhibition of CYP1A2 in pooled human liver microsomes using phenacetin as substrate in presence of NADPH incubated for 10 mins by LC-MS/MS analysis
T1 sequence (P05177 whole entry): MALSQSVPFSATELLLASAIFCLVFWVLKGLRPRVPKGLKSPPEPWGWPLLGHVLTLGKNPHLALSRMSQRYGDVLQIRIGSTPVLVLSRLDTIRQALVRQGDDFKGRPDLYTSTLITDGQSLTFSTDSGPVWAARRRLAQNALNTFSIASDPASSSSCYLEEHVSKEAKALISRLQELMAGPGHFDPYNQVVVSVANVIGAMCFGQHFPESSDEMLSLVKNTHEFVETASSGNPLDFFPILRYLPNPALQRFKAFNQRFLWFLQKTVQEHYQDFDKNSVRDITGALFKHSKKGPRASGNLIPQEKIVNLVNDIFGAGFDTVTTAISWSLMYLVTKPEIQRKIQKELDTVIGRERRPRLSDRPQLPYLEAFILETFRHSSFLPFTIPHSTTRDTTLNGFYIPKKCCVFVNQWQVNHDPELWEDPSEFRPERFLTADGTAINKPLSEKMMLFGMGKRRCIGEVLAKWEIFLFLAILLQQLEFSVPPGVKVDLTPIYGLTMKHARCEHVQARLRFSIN

[11] = molecular target: Cytochrome P450 2D6 (Homo sapiens, UniProt P10635); assay: Inhibition of CYP2D6 in pooled human liver microsomes using dextromethorphan as substrate in presence of NADPH incubated for 10 mins by LC-MS/MS analysis
[12] = molecular target: Cytochrome P450 2C19 (Homo sapiens, UniProt P33261); assay: Inhibition of CYP2C19 in pooled human liver microsomes using mephenytoin as substrate in presence of NADPH incubated for 10 mins by LC-MS/MS analysis
[13] = molecular target: Cytochrome P450 2C9 (Homo sapiens, UniProt P11712); assay: Inhibition of CYP2C9 in pooled human liver microsomes using diclofenac as substrate in presence of NADPH incubated for 10 mins by LC-MS/MS analysis
[14] = molecular target: 11-beta-hydroxysteroid dehydrogenase 1 (Homo sapiens, UniProt P28845); assay: Inhibition of human 11beta-HSD1 expressed in HEK293 cells using cortisone by ELISA
[15] = molecular target: T2, Nuclear receptor subfamily 1 group I member 2 (Homo sapiens, UniProt O75469); assay: Activation of PXR (unknown origin) at 10 uM relative to rifampicin; format: ADME
T2 sequence (O75469 whole entry): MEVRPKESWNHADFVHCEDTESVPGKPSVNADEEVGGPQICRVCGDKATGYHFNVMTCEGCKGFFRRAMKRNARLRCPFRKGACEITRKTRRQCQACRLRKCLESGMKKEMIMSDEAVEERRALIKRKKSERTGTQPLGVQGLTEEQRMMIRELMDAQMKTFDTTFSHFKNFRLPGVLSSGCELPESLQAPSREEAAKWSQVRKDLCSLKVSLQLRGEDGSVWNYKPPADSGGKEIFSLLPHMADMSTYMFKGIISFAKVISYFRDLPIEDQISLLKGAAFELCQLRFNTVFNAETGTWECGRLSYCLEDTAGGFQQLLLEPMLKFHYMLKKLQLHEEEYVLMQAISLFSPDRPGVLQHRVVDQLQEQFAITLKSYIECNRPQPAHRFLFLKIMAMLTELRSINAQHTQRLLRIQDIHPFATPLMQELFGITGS

[16] = Reduction in fasting plasma glucose in patient with type 2 diabetes exhibiting inadequate glycemic control with metformin alone dosed for 12 weeks during phase 2 trial; format: functional, Homo sapiens
[17] = Reduction in HOMA-IR in patient with type 2 diabetes exhibiting inadequate glycemic control with metformin alone dosed for 12 weeks during phase 2 trial; format: functional, Homo sapiens; parameters: scale not given: the % may be the effect or the level left
[18] = Reduction in HbA1c in patient with type 2 diabetes exhibiting inadequate glycemic control with metformin alone dosed for 12 weeks during phase 2 trial; format: functional, Homo sapiens; parameters: scale not given: the % may be the effect or the level left

Chain of Cytochrome P450 2D6 (P10635 whole entry): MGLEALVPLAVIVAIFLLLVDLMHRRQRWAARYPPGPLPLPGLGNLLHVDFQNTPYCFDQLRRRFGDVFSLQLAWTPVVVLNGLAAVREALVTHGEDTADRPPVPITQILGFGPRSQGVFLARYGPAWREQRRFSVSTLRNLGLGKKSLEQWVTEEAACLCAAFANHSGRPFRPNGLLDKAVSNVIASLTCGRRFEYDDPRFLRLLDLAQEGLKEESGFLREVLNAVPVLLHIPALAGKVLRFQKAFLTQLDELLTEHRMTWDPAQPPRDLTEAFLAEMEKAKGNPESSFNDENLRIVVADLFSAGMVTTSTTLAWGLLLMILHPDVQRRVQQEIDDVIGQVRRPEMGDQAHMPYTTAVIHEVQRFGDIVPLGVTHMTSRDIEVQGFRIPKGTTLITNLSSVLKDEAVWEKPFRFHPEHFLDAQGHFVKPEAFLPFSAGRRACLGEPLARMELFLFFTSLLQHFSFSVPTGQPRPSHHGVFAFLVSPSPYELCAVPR
Chain of Cytochrome P450 2C19 (P33261 whole entry): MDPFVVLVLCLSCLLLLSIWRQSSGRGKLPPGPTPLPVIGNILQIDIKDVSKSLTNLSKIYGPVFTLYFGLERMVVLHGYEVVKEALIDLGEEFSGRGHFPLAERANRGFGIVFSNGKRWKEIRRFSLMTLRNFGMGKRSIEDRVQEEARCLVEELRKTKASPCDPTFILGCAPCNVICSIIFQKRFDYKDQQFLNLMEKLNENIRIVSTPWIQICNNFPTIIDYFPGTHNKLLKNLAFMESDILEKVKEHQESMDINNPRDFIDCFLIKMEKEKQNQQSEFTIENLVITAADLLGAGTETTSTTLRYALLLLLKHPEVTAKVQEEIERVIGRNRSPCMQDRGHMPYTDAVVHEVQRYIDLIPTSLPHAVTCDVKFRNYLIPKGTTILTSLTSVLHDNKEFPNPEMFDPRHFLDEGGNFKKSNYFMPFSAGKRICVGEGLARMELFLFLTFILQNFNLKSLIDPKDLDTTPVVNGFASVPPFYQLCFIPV
Chain of Cytochrome P450 2C9 (P11712 whole entry): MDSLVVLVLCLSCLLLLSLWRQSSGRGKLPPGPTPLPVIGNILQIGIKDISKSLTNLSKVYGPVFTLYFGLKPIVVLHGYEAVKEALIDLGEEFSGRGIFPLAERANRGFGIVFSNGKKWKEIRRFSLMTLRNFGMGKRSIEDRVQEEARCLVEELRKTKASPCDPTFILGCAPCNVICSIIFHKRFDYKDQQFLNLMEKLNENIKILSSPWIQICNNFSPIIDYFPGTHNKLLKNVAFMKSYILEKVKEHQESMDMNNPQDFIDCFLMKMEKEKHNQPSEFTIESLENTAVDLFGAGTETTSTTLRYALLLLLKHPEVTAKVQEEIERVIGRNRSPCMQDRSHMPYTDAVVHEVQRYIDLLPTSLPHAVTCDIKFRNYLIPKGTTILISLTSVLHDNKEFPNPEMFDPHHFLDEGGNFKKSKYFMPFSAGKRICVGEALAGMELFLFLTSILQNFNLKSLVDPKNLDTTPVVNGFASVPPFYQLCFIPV
Chain of Cytochrome P450 3A4 (P08684 whole entry): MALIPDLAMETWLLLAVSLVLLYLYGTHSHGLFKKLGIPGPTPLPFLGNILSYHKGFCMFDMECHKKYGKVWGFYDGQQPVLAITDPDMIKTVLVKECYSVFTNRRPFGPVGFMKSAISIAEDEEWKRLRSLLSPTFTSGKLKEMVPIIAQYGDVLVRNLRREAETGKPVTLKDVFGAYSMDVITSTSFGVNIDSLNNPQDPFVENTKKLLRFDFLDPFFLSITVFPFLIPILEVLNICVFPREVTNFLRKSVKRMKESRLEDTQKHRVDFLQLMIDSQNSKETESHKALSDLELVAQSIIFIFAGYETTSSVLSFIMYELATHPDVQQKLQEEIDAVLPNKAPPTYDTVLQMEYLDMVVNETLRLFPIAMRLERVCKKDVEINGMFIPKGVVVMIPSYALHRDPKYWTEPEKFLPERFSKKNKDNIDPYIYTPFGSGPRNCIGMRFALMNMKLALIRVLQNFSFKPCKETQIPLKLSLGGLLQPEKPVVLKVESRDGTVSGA
Chain of 11-beta-hydroxysteroid dehydrogenase 1 (P28845 whole entry): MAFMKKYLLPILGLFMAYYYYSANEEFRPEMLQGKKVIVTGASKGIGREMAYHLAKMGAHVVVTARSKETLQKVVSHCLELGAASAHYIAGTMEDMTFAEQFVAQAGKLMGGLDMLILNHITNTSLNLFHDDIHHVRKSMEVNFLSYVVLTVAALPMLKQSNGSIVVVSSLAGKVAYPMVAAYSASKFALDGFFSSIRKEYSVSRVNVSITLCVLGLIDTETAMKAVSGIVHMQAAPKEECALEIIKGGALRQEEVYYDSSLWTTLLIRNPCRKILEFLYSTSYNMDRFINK

Row | Structure (SMILES) | inhibition in vivo at 10 mg/kg [1] [%] | inhibition in vivo at 10 mg/kg [2] [%] | remaining at 0.5 h [3] [%] | further results
1 | C[C@@H]1CN(c2ccc(S(C)(=O)=O)cc2Cl)CCN1c1nccc(C(=O)NC2C3CC4CC2CC(O)(C4)C3)n1 (stereo partly specified) | 82 | 77 | 96 | 
2 | CN(C)C(=N)NC(=N)N [METFORMIN] |  |  |  | Activity [4]: 23.9 mg/dL; Activity [5]: 0.7%; Activity [6]: inactive; Activity [7]: 99.9 mg/dL; Activity [8]: 252.6 mg/dL
3 | CNS(=O)(=O)c1ccc(N2CCN(c3cccc(C(=O)NC4C5CC6CC4CC(O)(C6)C5)n3)[C@H](C)C2)cc1 (stereo partly specified) | 33 | 12 | 83 | 
4 | C[C@@H]1CN(c2ccc(C(C)(C)O)nc2)CCN1c1cccc(C(=O)NC2C3CC4CC2CC(O)(C4)C3)n1 (stereo partly specified) | 87 | 63 | 76 | 
5 | C[C@@H]1CN(c2ccc(C(C)(C)O)cc2)CCN1c1nccc(C(=O)NC2C3CC4CC2CC(O)(C4)C3)n1 (stereo partly specified) | 46 | 32 | 99 | 
6 | C[C@@H]1CN(c2ccc(S(C)(=O)=O)cc2)CCN1c1nccc(C(=O)NC2C3CC4CC2CC(O)(C4)C3)n1 (stereo partly specified) | 81 | 48 | 92 | IC50 [9]: > 10 µM; IC50 [10]: > 10 µM; IC50 [11]: > 10 µM; IC50 [12]: > 10 µM; IC50 [13]: > 10 µM
7 | C[C@@H]1CN(c2ccc(C(=O)O)cc2)CCN1c1cccc(C(=O)NC2C3CC4CC2CC(O)(C4)C3)n1 (stereo partly specified) |  |  | 71 | 
8 | C[C@@H]1CN(c2ccc(C(F)(F)F)cc2)CCN1c1nccc(C(=O)NC2C3CC4CC2CC(O)(C4)C3)n1 (stereo partly specified) |  |  | 90 | 
9 | C[C@@H]1CN(c2ccc(C#N)cc2)CCN1c1nccc(C(=O)NC2C3CC4CC2CC(O)(C4)C3)n1 (stereo partly specified) | 12 | 6 | 86 | 
10 | C[C@@H]1CN(c2ccc(S(C)(=O)=O)cc2)CCN1c1cccc(C(=O)NC2C3CC4CC2CC(O)(C4)C3)n1 (stereo partly specified) | 86 | 70 | 97 | IC50 [9]: 0.97 µM; IC50 [10]: > 10 µM; IC50 [11]: > 10 µM; IC50 [12]: 3.7 µM; IC50 [14]: 0.0031 µM; Activity [15]: 32.7%; IC50 [13]: > 10 µM
11 | CCS(=O)(=O)c1ccc(N2CCN(c3nccc(C(=O)NC4C5CC6CC4CC(O)(C6)C5)n3)[C@H](C)C2)c(F)c1 (stereo partly specified) | 82 | 79 | 91 | 
12 | C[C@@H]1CN(c2cc(F)c(S(C)(=O)=O)cc2F)CCN1c1nccc(C(=O)NC2C3CC4CC2CC(O)(C4)C3)n1 (stereo partly specified) | 85 | 80 | 92 | 
13 | C[C@@H]1CN(c2ccc(C(N)=O)cc2)CCN1c1cccc(C(=O)NC2C3CC4CC2CC(O)(C4)C3)n1 (stereo partly specified) | 26 | 0 | 57 | 
14 | C[C@@H]1CN(c2ccc(C(C)(C)O)cc2F)CCN1c1nccc(C(=O)NC2C3CC4CC2CC(O)(C4)C3)n1 (stereo partly specified) | 74 | 43 | 98 | 
15 | O=C(NC1CCCCC1)[C@H]1CCCN(S(=O)(=O)c2cccc(Cl)c2)C1 |  |  |  | Activity [16]: 24 mg/dL; Activity [17]: 24%; Activity [18]: 0.6%
16 | C[C@@H]1CN(c2c(F)cc(S(C)(=O)=O)cc2F)CCN1c1nccc(C(=O)NC2C3CC4CC2CC(O)(C4)C3)n1 (stereo partly specified) |  |  | 95 | 
17 | C[C@@H]1CN(c2ccc(Cl)cc2)CCN1c1nccc(C(=O)NC2C3CC4CC2CC(O)(C4)C3)n1 (stereo partly specified) |  |  | 78 | 
18 | C[C@@H]1CN(c2ccc(S(N)(=O)=O)cc2)CCN1c1cccc(C(=O)NC2C3CC4CC2CC(O)(C4)C3)n1 (stereo partly specified) | 11 | 0 | 65 | 
19 | Cc1cc(S(C)(=O)=O)ccc1N1CCN(c2nccc(C(=O)NC3C4CC5CC3CC(O)(C5)C4)n2)[C@H](C)C1 (stereo partly specified) | 77 | 64 | 90 | 
20 | CNC(=O)c1ccc(N2CCN(c3cccc(C(=O)NC4C5CC6CC4CC(O)(C6)C5)n3)[C@H](C)C2)cc1 (stereo partly specified) | 34 | 0 | 61 | 
21 | C[C@@H]1CN(c2ccc(C(N)=O)nc2)CCN1c1cccc(C(=O)NC2C3CC4CC2CC(O)(C4)C3)n1 (stereo partly specified) |  |  | 23 | 
22 | CNC(=O)c1ccc(N2CCN(c3cccc(C(=O)NC4C5CC6CC4CC(O)(C6)C5)n3)[C@H](C)C2)cn1 (stereo partly specified) | 85 | 52 | 66 | IC50 [9]: > 10 µM; IC50 [10]: > 10 µM; IC50 [11]: > 10 µM; IC50 [12]: 0.7 µM; IC50 [13]: > 10 µM
23 | C[C@@H]1CN(c2ccc(F)cc2)CCN1c1nccc(C(=O)NC2C3CC4CC2CC(O)(C4)C3)n1 (stereo partly specified) |  |  | 82 | 
